Assay outcomes from PubChem BioAssay.
Compounds with a hit are over-represented: about 2.3% of the library has one in this group of screens.
HCV core dimer: blocks dimerization of HCV core protein; TR-FRET GST/Flag-core106 dimerization, 1536-well; inhibition, % at 5 µM; 0.33% of 300,000 active;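 active means inhibition above the mean of all tested compounds plus 3 SD, set per screening campaign, cut at about 45% in these data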
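Material: GST/Flag-tagged HCV core106 proteins. Incubation: 4 h, 22.5 °C incubation. Read-out basis: inhibition (%) from 671 over 617 nm ratio. Measured by: TR-FRET, excitation 340 nm, emission 617 and 671 nm.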
NS3 helicase inh: inhibitors of Hepatitis C virus NS3 helicase; NS3 helicase DNA unwinding, Cy5 molecular beacon fluorescence; inhibition, % at 10.9 µM; 0.56% of 290,000 active; AID 1800;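 active means inhibition above the mean of all tested compounds plus 3 SD, set per campaign, cut at about 35% in these data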;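 further: 0% = DMSO wells and 100% = thioflavine S control wells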
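Compound dosing – single dose, 10.9 µM nominal final, DMSO 0.8% final · System – NS3 helicase fragment of HCV · Buffer or medium – MOPS pH 6.5, MgCl2, DTT, Tween20, BSA · Signal – Cy5 beacon fluorescence read at start and 1 h · Also added – annealed dual-labelled DNA beacon duplex, ATP-started · Schedule – 1 h at 25 °C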
ZTA DNA inh: ZTA (EBV) inhibition in EBNA-1 counter-screen; P03206; ZTA-DNA binding, fluorescence polarization; inhibition, % at 11 µM; 0.15% of 320,000 active; in the data active means inhibition above about 33%
Target sequence (P03206 whole entry, looked up): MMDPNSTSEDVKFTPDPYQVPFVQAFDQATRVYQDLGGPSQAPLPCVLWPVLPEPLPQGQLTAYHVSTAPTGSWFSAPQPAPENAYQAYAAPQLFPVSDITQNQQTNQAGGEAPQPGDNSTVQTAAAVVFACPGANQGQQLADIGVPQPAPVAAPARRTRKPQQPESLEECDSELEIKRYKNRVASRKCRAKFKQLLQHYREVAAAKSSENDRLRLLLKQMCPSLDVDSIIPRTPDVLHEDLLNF
EBV gp42 inh: blocks Epstein-Barr virus glycoprotein 42 binding; inhibition, % (tested at 21.74 µM); Fluorescence polarization binding assay, mP read-out; Q1HVG2; AID 1085; 0.42% of 220,000 active; in the data active means inhibition above about 50%
Target sequence (Q1HVG2 whole entry, looked up): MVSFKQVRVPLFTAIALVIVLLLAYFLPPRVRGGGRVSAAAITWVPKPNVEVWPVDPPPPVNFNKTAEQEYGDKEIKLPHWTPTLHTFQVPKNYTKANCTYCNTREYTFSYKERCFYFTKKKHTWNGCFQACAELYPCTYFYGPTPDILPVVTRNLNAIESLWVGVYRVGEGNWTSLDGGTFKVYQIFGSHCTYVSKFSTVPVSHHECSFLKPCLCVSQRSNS
GPR7 antagonist: blocks human GPR7 receptor signaling; GPR7-expressing cells, fluorescence antagonist assay; inhibition, % at 4.4 µM; 1.1% of 290,000 active; AID 1861; in the data active means inhibition above about 16%, passing the limit was not always enough;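 further: cells stimulated with the agonist NPW; 0% = agonist with vehicle and 100% = vehicle without agonist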
EBNA-1 inh: blocks EBNA-1 binding to DNA | AID 1950 | 0.34% of 300,000 active | inhibition, % at 14.8 µM | EBNA-1 DNA binding, fluorescence polarization; in the data active means inhibition above about 28%
Active calls of the source: *; . = no result shown; + = active, no number.

SMILES | HCV core dimer | NS3 helicase inh | ZTA DNA inh | EBV gp42 inh | GPR7 antagonist | EBNA-1 inh
CCn1c(COc2ccccc2C)nnc1SCC(=O)N1CCCCC1 | 4 | -5 | 2 | 3 | -11 | -21
COc1ccc(/C=C(\C#N)c2n[nH]c(Cn3cncn3)n2)cc1 | -5 | 7 | -3 | 4 | 20* | -1
Cc1[nH]c2ccccc2c1CCNC(=O)c1ccc2c(c1[N+](=O)[O-])C(=O)c1ccccc1C2=O | 39 | 31 | 10 | -12 | -7 | -7
CC(C)C1Nc2ccc(C(=O)O)cc2C2C=CCC21 (centres undefined) | -3 | 36 | 20 | -6 | -4 | 6
CCCCCCn1c(=O)[nH]c2nc3cc(N)ccc3nc2c1=O | -9 | 25 | -1 | 148* | 16 | -4
CCC(=O)NC(=S)Nc1ccc(NC(=O)c2ccc(Br)o2)cc1 | -5 | 11 | -12 | -3 | 18* | 7
Cc1ccc([N+](=O)[O-])cc1-c1ccc(/C=C(\C#N)c2[nH]nc(N)c2C#N)o1 | 4 | 19 | 10 | 60* | -5 | 19
CCOc1ccc(-c2csc(NC(=O)CSCC(=O)O)n2)c2ccccc12 | 9 | 23 | -3 | 4 | -6 | 5
COc1ccc(CN2CCN(Cc3ccon3)CC2CCO)c(C)c1C (centres undefined) | 1 | 7 | 1 | -1 | -16 | 2
O=C(COc1ccc2ccccc2c1)NNC(=O)c1ccccc1 | -2 | -4 | 15 | . | 4 | 9
O=C(COC(=O)COc1ccc(Cl)cc1)NCCNC(=O)COC(=O)COc1ccc(Cl)cc1 | -2 | . | 3 | . | . | 5
CCc1ccc(-n2cccc2/C=C2/C(=N)N3C(=NC2=O)SN=C3S(C)(=O)=O)cc1 | 49* | 21 | -1 | 36 | 1 | 10
Cc1cc(C)n(-c2cc(N3CCN(S(=O)(=O)c4ccc5ccccc5c4)CC3)ccc2[N+](=O)[O-])n1 | 54* | -9 | 1 | -1 | -5 | 6
O=C(Cc1coc2cc3c(cc12)CCC3)OCc1cc(=O)n2c(n1)sc1ccccc12 | 57* | 13 | 9 | -6 | -13 | -16
O=[N+]([O-])c1cc(/C=N\O)ccc1Oc1ccc(F)cc1 | -5 | -2 | -7 | -2 | 16* | -13
CCc1ccc(/C=N/NC(=O)c2cc(-c3ccccc3OC)nc3ccccc23)s1 | 56* | -5 | 21 | -27 | -13 | 8
CN1CCCC(CC2c3ccccc3Sc3ccccc32)C1 (centres undefined) | -7 | . | -17 | . | . | -1
CC(=O)c1cccc(N(CC(=O)NC2CCCC2)C(=O)c2ccc(C)s2)c1 | -5 | 7 | -16 | . | 0 | -5
CC(=O)Nc1ccc(-c2cc3ccccc3o2)cc1 | -2 | 7 | 16 | -17 | 20* | 18
COc1ccc(Cl)cc1NC(=O)Nc1cccc([N+](=O)[O-])c1C | 5 | 6 | 3 | 2 | -4 | -9
COc1cc(N2CCCC2)c(OC)cc1/C=C(/C#N)c1ccc(Br)cc1 | -12 | 3 | -8 | 95* | -4 | 0
COc1cc(N2CCCC2)ccc1C=O | 3 | 11 | -12 | -10 | -2 | 8
CCN(CC(=O)Nc1ccc2c(c1)OCCO2)C(=O)CN1C(=O)NC(C)(c2ccc(C)cc2)C1=O (centres undefined) | . | . | 8 | . | . | .
Cc1c(N=C2N=C(NC(=O)c3cccs3)c3ccccc32)c(=O)n(-c2ccccc2)n1C | 10 | 7 | 1 | 125* | -17 | -4
CCOc1ccc(CN2C(=O)CC(=O)N(S(=O)(=O)c3ccc(OCC)cc3)C2=O)cc1 | 7 | 27 | 2 | -72 | -7 | -4
SMILES | HCV core dimer | NS3 helicase inh | ZTA DNA inh | EBV gp42 inh | GPR7 antagonist | EBNA-1 inh
Cc1cccc(/N=C/c2c(O)n(Cc3ccc4c(c3)OCO4)c(=O)c3ccccc23)n1 | -1 | -1 | -14 | -3 | -6 | 7
COc1ccc(CCNC(=O)CCCn2nc(C)c([N+](=O)[O-])c2C)cc1OC | 1 | -3 | 14 | -1 | 8 | 3
O=C(Cc1cccs1)Nc1ccc(S(=O)(=O)N2CCCCC2)cc1 | 72* | 7 | -10 | -3 | 3 | -7
O=C(CSCc1ccccc1Cl)NCCSc1ccccn1 | 3 | -3 | 6 | -18 | -1 | 1
CN(CCOc1ccc(-c2ccn(S(=O)(=O)c3ccc(Cl)cc3)n2)cc1)c1ccccn1 | -3 | -18 | -14 | -20 | 19* | -8
O=C1CC(=O)N(c2ccccc2)c2ccccc21 | 3 | -4 | 9 | -7 | -18 | 4
O=C(c1ccccc1[N+](=O)[O-])N(CCc1ccccc1)Cc1ccccc1 | 17 | -8 | 6 | . | 13 | -9
C=CCN(CC=C)C(=O)COC(=O)c1ccc(Sc2ncn[nH]2)c([N+](=O)[O-])c1 | -1 | 6 | -3 | 13 | 6 | 2
COc1ccc(CC(=O)Nc2ccc(-c3nnc(-c4ccccc4)o3)cc2)cc1OC | 83* | 5 | 8 | -61 | -1 | 13
CCCCN(CCCC)CC(O)COc1ccccc1C(=O)Nc1ccccc1 (centres undefined) | 0 | -16 | 1 | -7 | 20* | 3
O=c1c(-c2nc3ccccc3s2)cccn1Cc1ccc(Cl)c(Cl)c1 | -1 | 10 | 15 | -17 | 1 | 10
Cc1ccc(CSc2nnc3c(n2)OC2(Nc4ccccc4-3)C(=O)Nc3ccc(F)cc32)cc1 (centres undefined) | 3 | 6 | 1 | 151* | -4 | 4
C#CCOCCOCCOCCNc1nc(N2CCN(C(=O)CCCCCCCCCCNC(=O)[C@@H](CCSC)n3cc(CCO)nn3)CC2)nc(N2CCN(C(=O)CCCCCCCCCCNC(=O)[C@H](CCSC)n3cc(CCO)nn3)CC2)n1 | 13 | . | -22 | . | . | 2
Cc1cccc(NC(=O)N2CCC(NC(=O)C3CCCCC3)CC2)c1 | 12 | 0 | -4 | . | -20 | -1
O=C(COc1ccccc1)Nc1ccc(-c2nnc(-c3ccco3)o2)cc1 | 52* | -1 | -1 | -5 | -14 | -8
O=C(Nc1ccc2nc(-c3ccco3)c(-c3ccco3)nc2c1)N1CCCCCC1 | 75* | 49* | 41* | 78* | -8 | 24
COc1cccc(NC(=O)CN(C)C(=O)CCc2nc3sc4c(c3c(=O)[nH]2)CCCC4)c1 | 49* | 9 | -10 | . | -9 | -8
Cc1nn(CC(=O)Nc2cc(S(=O)(=O)N3CCOCC3)ccc2Cl)c(C)c1[N+](=O)[O-] | . | . | -10 | . | . | .
Cc1ccc(/C=C2/SC(=S)N(C3CCCCC3)C2=O)o1 | 68* | 27 | -20 | . | -9 | -16
CCn1c(NN)nc2sc3c(c2c1=O)CCC3 | 55* | 19 | -3 | -18 | 8 | -11
CSC1=N/C(=C\c2ccccc2F)C(=O)S1 | 11 | 18 | 7 | 99* | 7 | 8
Cc1c(C(=O)O)cccc1-c1ccc(/C=N/n2cnnc2)o1 | -9 | 6 | -3 | . | -1 | -2
S=C(Nc1ccccc1)N1CCC(C2CCN(C(=S)Nc3ccccc3)CC2)CC1 | 1 | 21 | 3 | -16 | 19* | -2
CCc1nnc(NS(=O)(=O)c2ccc(N=CC3=C(O)CC(C)(C)CC3=O)cc2)s1 | -3 | -5 | -14 | 1 | -10 | 6
O=C(Cn1cnc2scc(-c3cccc([N+](=O)[O-])c3)c2c1=O)NCc1ccco1 | 64* | 35 | 17 | 66* | -8 | -6
COc1cccc(C2=Nn3c(nnc3-c3ccccc3O)SC2)c1 | 12 | -3 | -4 | -8 | 14 | -2
